Experimental data from ChEMBL document CHEMBL3228037, “Syntheses and antiinflammatory actions of 4,5,6,7-tetrahydroindazole-5-carboxylic acids” (J Med Chem, 1979).

Experiments:
Rattus norvegicus [1] = experiment: Antiinflammatory activity in rat assessed as inhibition of carrageenan-induced paw edema at 25 mg/kg, po preincubated for 1 hr followed by carrageenan challenge relative to control; assay type: functional
How it was run: (§1)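 Winter carrageenan edema screen in rats. Compound was given orally as a suspension in 0.5% CMC at 100 and/or 25 mg/kg. One hour later, 1% carrageenan solution was injected into the hind paw.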

Rattus norvegicus [2] = experiment: Antiinflammatory activity in rat assessed as inhibition of carrageenan-induced paw edema at 100 mg/kg, po preincubated for 1 hr followed by carrageenan challenge relative to control; assay type: functional; how it was run: as §1
Rattus norvegicus [3] = experiment: Antiinflammatory activity in rat assessed as inhibition of carrageenan-induced paw edema at 10 mg/kg, po preincubated for 1 hr followed by carrageenan challenge relative to control; assay type: functional
How it was run: (§2)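 Winter carrageenan paw edema in rats. Oral dosing as a suspension in 0.5% CMC was followed 1 h later by 1% carrageenan injected into the hind paw. Several doses were tested, and ED50 was read from the dose-response curve.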

Mus musculus = experiment: Analgesic activity in po dosed mouse assessed as inhibition of acetic acid-induced writhing; assay type: functional
How it was run: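 Acetic acid writhing test after Koster, using 10 male mice per dose.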

Rattus norvegicus [4] = experiment: Antiinflammatory activity in po dosed rat assessed as inhibition of carrageenan-induced paw edema preincubated for 1 hr followed by carrageenan challenge relative to control; assay type: functional; how it was run: as §2
Rattus norvegicus [5] = experiment: Antiarthritic activity in po dosed rat assessed as reduction of adjuvant-induced foot volume administered as qd for 14 days starting on day 14 after adjuvant inoculation measured on day 28; assay type: functional
How it was run: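 Rats with established adjuvant arthritis (Newbould method) were dosed orally once daily for 14 days, starting on day 14 after adjuvant inoculation. Foot swelling was measured as volume. ED50 was estimated from the dose-response curve.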

Rattus norvegicus [6] = experiment: Ulcerogenic activity in po dosed rat assessed as induction of lesions in gastric mucosa measured after 24 hrs; assay type: toxicity, organism-based; conditions: in vivo
How it was run: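 Compounds were suspended in 0.2% carboxymethylcellulose and given orally to seven male rats per dose, at five or more doses; controls got vehicle alone. Rats were killed 24 h later, and gastric lesions (hemorrhage, erosion, ulcer) were counted blind. MUD, the dose giving two lesions, was calculated graphically.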

Rattus norvegicus [7] = experiment: Antiinflammatory activity in rat assessed as inhibition of carrageenan-induced paw edema at 2.5 mg/kg, po preincubated for 1 hr followed by carrageenan challenge relative to control; assay type: functional; how it was run: as §2
Rattus norvegicus [8] = experiment: Antiinflammatory activity in rat assessed as inhibition of carrageenan-induced paw edema at 3 mg/kg, po preincubated for 1 hr followed by carrageenan challenge relative to control; assay type: functional; how it was run: as §2
Rattus norvegicus [9] = experiment: Antiinflammatory activity in rat assessed as inhibition of carrageenan-induced paw edema at 50 mg/kg, po preincubated for 1 hr followed by carrageenan challenge relative to control; assay type: functional; how it was run: as §2

Question: How did the inhibition in vivo at 25 mg/kg (Rattus norvegicus [1]) turn out when `Cc1ccc(-n2ncc3c2CCC(C(=O)O)C3)cc1` (centres undefined) was run?
Answer: 38.7%

Question: With `O=C(O)C1CCc2c(cnn2-c2cccc(C(F)(F)F)c2)C1` (centres undefined) as the compound, how does the inhibition in vivo at 25 mg/kg (Rattus norvegicus [1]) read?
Answer: 35.6%

Question: For `O=C(O)C1CCc2c(cnn2Cc2ccccc2)C1` (centres undefined), which inhibition in vivo at 25 mg/kg (Rattus norvegicus [1]) is on record?
Answer: 15.9%

Question: With `O=C(O)c1nn(-c2cccc(C(F)(F)F)c2)c2c1CC(C(=O)O)CC2` (centres undefined) as the compound, how does the inhibition in vivo at 100 mg/kg (Rattus norvegicus [2]) read?
Answer: 0%

Question: Which inhibition in vivo at 10 mg/kg (Rattus norvegicus [3]) does the source give for `O=C(O)C1CCc2c(cnn2-c2ccc(Cl)cc2)C1` (centres undefined) here?
Answer: 39.4%

Question: And the ED50 (Mus musculus)?
Answer: 7 mg/kg

Question: What about the ED50 (Rattus norvegicus [4]) of the same compound?
Answer: 17 mg/kg

Question: And the inhibition in vivo at 25 mg/kg (Rattus norvegicus [1])?
Answer: 39.4%

Question: And the ED50 (Rattus norvegicus [5])?
Answer: 6.4 mg/kg

Question: What about the MUD (Rattus norvegicus [6]) of the same compound?
Answer: 70 mg/kg

Question: What does the source list for `O=C(O)c1ccccc1Nc1cccc(C(F)(F)F)c1` [FLUFENAMIC ACID]?
Answer: ED50 (Mus musculus): 160 mg/kg; ED50 (Rattus norvegicus [4]): 20 mg/kg; ED50 (Rattus norvegicus [5]): 5.1 mg/kg; MUD (Rattus norvegicus [6]): 50 mg/kg

Question: For `O=C(O)C1CCc2nn(-c3ccc(Cl)cc3)cc2C1` (centres undefined), which inhibition in vivo at 100 mg/kg (Rattus norvegicus [2]) is on record?
Answer: 17.9%

Question: For `O=C(O)C1CCc2c(cnn2-c2cccc3ccccc23)C1` (centres undefined), which inhibition in vivo at 25 mg/kg (Rattus norvegicus [1]) is on record?
Answer: 13.1%

Question: `Cc1ccc(-n2cc3c(n2)CCC(C(=O)O)C3)cc1` (centres undefined) was tested. Which inhibition in vivo at 100 mg/kg (Rattus norvegicus [2]) did it give?
Answer: 10.8%

Question: `O=C(O)C1CCc2c(cnn2-c2ccc(O)cc2)C1` (centres undefined) was tested. Which inhibition in vivo at 100 mg/kg (Rattus norvegicus [2]) did it give?
Answer: 14.7%

Question: With `O=C(O)c1nn(-c2ccccc2)c2c1CC(C(=O)O)CC2` (centres undefined) as the compound, how does the inhibition in vivo at 100 mg/kg (Rattus norvegicus [2]) read?
Answer: 0%

Question: Which inhibition in vivo at 100 mg/kg (Rattus norvegicus [2]) does the source give for `O=C(O)C1CCc2nn(-c3ccccc3)cc2C1` (centres undefined) here?
Answer: 36.4%

Question: With `O=C(O)C1CCc2nn(-c3ccccn3)cc2C1` (centres undefined) as the compound, how does the inhibition in vivo at 100 mg/kg (Rattus norvegicus [2]) read?
Answer: 11.5%

Question: How did the inhibition in vivo at 25 mg/kg (Rattus norvegicus [1]) turn out when `O=C(O)C1CCc2c(cnn2-c2ccccn2)C1` (centres undefined) was run?
Answer: 57.9%

Question: `Cc1ccc(-n2nc(C(=O)O)c3c2CCC(C(=O)O)C3)cc1` (centres undefined) was tested. Which inhibition in vivo at 100 mg/kg (Rattus norvegicus [2]) did it give?
Answer: 0%

Question: `O=C(O)C1CCc2c(cnn2-c2ccccc2)C1` (centres undefined) was tested. Which inhibition in vivo at 2.5 mg/kg (Rattus norvegicus [7]) did it give?
Answer: 40.6%

Question: What about the inhibition in vivo at 10 mg/kg (Rattus norvegicus [3]) of the same compound?
Answer: 72.6%

Question: What about the ED50 (Mus musculus) of the same compound?
Answer: 4.7 mg/kg

Question: What about the ED50 (Rattus norvegicus [4]) of the same compound?
Answer: 3.5 mg/kg

Question: What about the ED50 (Rattus norvegicus [5]) of the same compound?
Answer: 1.5 mg/kg

Question: What about the MUD (Rattus norvegicus [6]) of the same compound?
Answer: 20 mg/kg

Question: With `O=C(O)C1CCc2c(cnn2-c2ccncc2)C1` (centres undefined) as the compound, how does the inhibition in vivo at 25 mg/kg (Rattus norvegicus [1]) read?
Answer: 13.4%

Question: `COc1ccc(-n2ncc3c2CCC(C(=O)O)C3)cc1` (centres undefined) was tested. Which inhibition in vivo at 25 mg/kg (Rattus norvegicus [1]) did it give?
Answer: 9.8%

Question: `Cc1ccccc1-n1ncc2c1CCC(C(=O)O)C2` (centres undefined) was tested. Which inhibition in vivo at 25 mg/kg (Rattus norvegicus [1]) did it give?
Answer: 0%

Question: Which results are given for `COc1ccc2c(c1)c(CC(=O)O)c(C)n2C(=O)c1ccc(Cl)cc1` [INDOMETHACIN]?
Answer: inhibition in vivo at 3 mg/kg (Rattus norvegicus [8]): 35.5%; ED50 (Mus musculus): 6.3 mg/kg; ED50 (Rattus norvegicus [4]): 3.8 mg/kg; ED50 (Rattus norvegicus [5]): 0.3 mg/kg; MUD (Rattus norvegicus [6]): 5.6 mg/kg

Question: Which inhibition in vivo at 100 mg/kg (Rattus norvegicus [2]) does the source give for `COc1ccc(-n2cc3c(n2)CCC(C(=O)O)C3)cc1` (centres undefined) here?
Answer: 6%

Question: For `O=C(O)C1CCc2nn(-c3cccc(C(F)(F)F)c3)cc2C1` (centres undefined), which inhibition in vivo at 100 mg/kg (Rattus norvegicus [2]) is on record?
Answer: 14.8%

Question: Which inhibition in vivo at 25 mg/kg (Rattus norvegicus [1]) does the source give for `O=C(O)C1CCc2nn(-c3cccc4ccccc34)cc2C1` (centres undefined) here?
Answer: 0%

Question: How did the inhibition in vivo at 25 mg/kg (Rattus norvegicus [1]) turn out when `O=C(O)C1CCc2c(cnn2-c2cccc(F)c2)C1` (centres undefined) was run?
Answer: 38.2%

Question: Which ED50 (Mus musculus) does the source give for `CCCCC1C(=O)N(c2ccccc2)N(c2ccccc2)C1=O` [PHENYLBUTAZONE] here?
Answer: 810 mg/kg

Question: What about the ED50 (Rattus norvegicus [4]) of the same compound?
Answer: 78 mg/kg

Question: And the ED50 (Rattus norvegicus [5])?
Answer: 12 mg/kg

Question: And the inhibition in vivo at 50 mg/kg (Rattus norvegicus [9])?
Answer: 43.4%

Question: What about the MUD (Rattus norvegicus [6]) of the same compound?
Answer: 90 mg/kg

Question: With `Cc1ccccc1-n1cc2c(n1)CCC(C(=O)O)C2` (centres undefined) as the compound, how does the inhibition in vivo at 100 mg/kg (Rattus norvegicus [2]) read?
Answer: 38%

Question: How did the inhibition in vivo at 100 mg/kg (Rattus norvegicus [2]) turn out when `O=C(O)C1CCc2nn(Cc3ccccc3)cc2C1` (centres undefined) was run?
Answer: 3.7%

Question: Which inhibition in vivo at 100 mg/kg (Rattus norvegicus [2]) does the source give for `O=C(O)c1nn(-c2ccc(Cl)cc2)c2c1CC(C(=O)O)CC2` (centres undefined) here?
Answer: 0%
